An excerpt weighted towards active compounds, which were near 3.7% of everything screened.
hERG protect = hERG (human) protection from proarrhythmic block | CHO-hERG, FluxOR thallium flux, dofetilide IC70 present | Q12809 | 310,000 compounds, 0.51% hits | AID 1511 | activation (rescue from dofetilide block), less the hit threshold, % at 10 µM;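 active = activation above the mean of controls blocked by dofetilide plus 5 SD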;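 note: thallium influx through hERG after potassium depolarization seen as dye fluorescence rise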
KCNQ1 act = potentiators or activators of human KCNQ1 potassium channel; CHO-K1 KCNQ1, thallium flux FluxOR fluorescence; active compounds read high; B-score at 10 µM; 310,000 compounds, 0.35% hits; AID 2648;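 active = fluorescence ratio B-score, a plate-corrected score, at least three library SD, with initial intensity B-score within 5 SD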
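Assay system: CHO-K1 cells stably expressing KCNQ1. Medium: assay buffer for compound exposure, DMSO matched across wells. Timing: 37 °C overnight plating, 90-min dark dye load, 20-min compound pretreatment. Signal: kinetic FluxOR fluorescence, 10 s baseline plus 110 s post-stimulus.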
KCNK3 block = human KCNK3 channel inhibition, primary screen; O14649; CHO-KCNK3 thallium flux, FluxOR fluorescence; active compounds read low; B-score at 10 µM; 340,000 compounds, 0.84% hits; AID 602410;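 active = B-score under library mean minus 4 SD, starting fluorescence ratio at most library mean plus 5 SD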;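 note: more negative B-score means stronger inhibition of thallium flux through KCNK3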
Target sequence (O14649 whole entry, looked up): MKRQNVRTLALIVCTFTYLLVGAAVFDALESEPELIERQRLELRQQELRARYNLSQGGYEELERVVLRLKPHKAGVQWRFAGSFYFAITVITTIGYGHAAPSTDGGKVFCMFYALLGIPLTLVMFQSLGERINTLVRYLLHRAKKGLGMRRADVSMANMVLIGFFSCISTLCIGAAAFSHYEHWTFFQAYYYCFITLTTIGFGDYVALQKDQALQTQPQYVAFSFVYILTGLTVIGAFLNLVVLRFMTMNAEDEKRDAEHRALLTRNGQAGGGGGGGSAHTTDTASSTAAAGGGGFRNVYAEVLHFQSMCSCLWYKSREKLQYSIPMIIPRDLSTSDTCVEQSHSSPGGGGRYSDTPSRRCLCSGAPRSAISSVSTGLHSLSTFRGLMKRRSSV
KCNK9 inh = inhibitors of human KCNK9 two-pore domain potassium channel. Q9NPC2. HEK293 KCNK9, FluxOR thallium flux fluorescence; active compounds read low. B-score at 10 µM. 310,000 compounds, 1.2% hits. AID 488922;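 active = ratio B-score over 3 SD below the library mean, with starting fluorescence within 5 SD of its mean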;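 note: negative B-score means less thallium flux so channel inhibition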
Kir21 inh = blocks the mouse Kir2.1 inward-rectifier potassium channel. P35561. B-score at 10 µM. HEK293-Kir2.1, FluxOR thallium flux fluorescence; active compounds read low. AID 1672. 310,000 compounds, 0.85% hits;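 active = fluorescence ratio B-score at or below minus 3 SD of library scores, with starting-brightness B-score within 2 SD, cut at about -4.2 in these data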;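 note: channel flux triggered by added potassium and thallium sulfate stimulus; B-score of peak minus minimum fluorescence over baseline after thallium stimulus; more negative B-score means stronger Kir2.1 block with less thallium influx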
KCNQ1 inh = blocks the human KCNQ1 potassium channel; CHO-K1 KCNQ1, FluxOR thallium flux fluorescence; active compounds read high; P51787; 310,000 compounds, 1.3% hits; B-score at 10 µM;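 active = compounds whose thallium flux B-score, printed positive for inhibition, exceeds three library SD while starting fluorescence stays within three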;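 note: channel opened by potassium depolarization with thallium stimulus after 20 min compound exposure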
A number is an active result; i = inactive; nt = not tested or not shown.

SMILES	hERG protect	KCNQ1 act	KCNK3 block	KCNK9 inh	Kir21 inh	KCNQ1 inh
O=c1oc2cc(O)ccc2c2c1CCCC2	i	i	i	i	-6.5	i
Brc1ccccc1-c1nc2c3ccccc3ncn2n1	nt	nt	-9.4	nt	nt	nt
CN(Cc1ccccc1)C(NC(=O)c1ccco1)C(Cl)(Cl)Cl (configuration not stated)	i	i	i	i	i	i
CC(=O)Nc1cc(C(F)(F)F)ccc1Oc1cccc(Br)c1	i	i	i	i	i	i
O=C(CCNc1ccc(Cl)c(C(F)(F)F)c1)c1ccco1	i	i	i	-7.3	i	i
Cn1c(=O)c2c(nc(Sc3ncnn3CC(=O)NC3CCCCC3)n2C)n(C)c1=O	i	i	i	i	i	i
COc1cc(CC(=O)NNC(=O)c2cc(C)oc2C)cc(OC)c1OC	i	i	i	i	i	i
O=C(NNc1c2ccccc2nc2ccccc12)C12CC3CC(CC(C3)C1)C2	i	i	i	i	i	i
Cc1ccc(S(=O)(=O)Nc2cc(C(C)C)c(O)cc2C)cc1	i	i	i	i	-6.5	i
O=C(COC(=O)c1ccccn1)Nc1nc(-c2cccc([N+](=O)[O-])c2)cs1	i	i	i	i	i	i
CCCc1nc(SCc2ccccn2)c2c(=O)n(C)c(=O)n(C)c2n1	i	i	i	i	i	i
O=C(c1cc(F)ccc1F)C1CCCN(C(=O)c2cccs2)C1 (configuration not stated)	i	i	i	i	i	i
CSc1ccccc1OCc1cc(C(=O)N(C)Cc2ccc3nsnc3c2)no1	i	i	i	i	i	i
CCCC/C(O)=C1\C(=O)CCCC1=NCCc1c(C)[nH]c2ccc(OC)cc12	i	i	i	i	i	i
COc1ccccc1N1CCN(C(=O)NC23CC4CC(CC(C4)C2)C3)CC1	i	i	i	i	i	i
Cc1nn(-c2ccccn2)c2c1C(c1c(F)cccc1Cl)C1=C(N2)c2ccccc2C1=O (configuration not stated)	i	i	nt	-6.93	i	i
CN(C)CCCC1Sc2ccccc2Sc2ccccc21 (configuration not stated)	i	i	i	i	-4.8	i
CC1(C)NC(C(=O)O)Cc2c1[nH]c1ccccc21 (configuration not stated)	i	i	i	i	i	i
O=C(Nc1nc2ccc(SC(F)F)cc2s1)c1ccc(NS(=O)(=O)c2ccc(F)c(F)c2)cc1	i	i	i	-6.8	i	i
CC(=O)c1c(N2CCN(Cc3ccccc3)CC2)[nH]c(-c2ccccc2)nc1=S	i	23	i	i	i	i
O=C(Cc1ccc(Cl)cc1)Nc1cccc(-c2nnc(-c3ccco3)o2)c1	i	i	i	i	i	i
CC(=O)C[C@H]1c2cc(C(F)(F)F)ccc2S(=O)(=O)N1Cc1ccccc1	i	9	i	i	i	i
Cc1noc(C)c1COc1ccc(C(=O)N2CCN(S(=O)(=O)c3ccc(F)cc3)CC2)cc1	nt	nt	i	nt	nt	nt
O=C(CCNS(=O)(=O)c1ccccc1F)N1CCN(S(=O)(=O)c2cccc(F)c2)CC1	i	i	i	i	i	i
COC(=O)CCCC(=O)N1CCCC(C(=O)c2ccccc2SC)C1 (configuration not stated)	i	i	i	i	i	i
SMILES	hERG protect	KCNQ1 act	KCNK3 block	KCNK9 inh	Kir21 inh	KCNQ1 inh
CCOc1ccc(N2CC(C(=O)N3CCN(C(=O)c4ccco4)CC3)CC2=O)cc1 (configuration not stated)	i	i	i	i	i	i
CC1(C)CC(c2nc(-c3ccc([N+](=O)[O-])cc3)cs2)CCO1 (configuration not stated)	i	i	i	i	i	7
CC1CCN(S(=O)(=O)c2cc3c4c(c2)C(C)C(=O)N4CCC3)CC1 (configuration not stated)	i	i	i	i	i	i
CCOc1ccc(C(=O)Nc2cccc3cccnc23)cc1	i	i	i	i	i	i
O=C(c1cc(-c2ccccc2)on1)N1CCCC1	5.0	i	i	i	i	i
CC1=C/C(=N\Nc2ccccc2[N+](=O)[O-])CC(C)(C)C1	i	i	i	i	i	7
OC1(c2ccc(F)cc2)CCN(Cc2ccccc2)C1 (configuration not stated)	i	i	i	i	-4.5	i
CN1CCN(c2nc(-c3cccs3)cc(C(F)(F)F)n2)CC1	i	10	i	i	i	i
CC(C)(C)c1ccc(OC(=O)c2cccnc2)cc1	i	i	i	i	-4.45	i
